The source made the active and inactive calls. The rule behind the calls is not given here.
How the values were obtained:
hERG = hERG (Homo sapiens, UniProt Q12809); assay: Blockade of current at hERG expressed in HEK293 cells at 3 ug/mL; assay type: cell-based; conditions: HEK293 cells that express hERG
Summary of the method: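 hERG stably expressed in HEK293 cells; whole-cell voltage clamp. Pipette: K aspartate/KCl/EGTA/MgATP, pH 7.3. Bath: NaCl-based HEPES, pH 7.4. Compound dissolved in DMSO (≤0.1%), one concentration per cell. Steps to -25 to +50 mV for 3 s, then -50 mV for 4 s, from -80 mV every 15 s; tail current measured against DMSO vehicle.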

[1] = molecular target: Phosphodiesterase 6 (Homo sapiens) (UniProt Q13956+P18545+P35913+O43924+P16499+P51160); assay: Activity at PDE6 at 10 uM; assay type: protein assay
Summary of the method: (§1)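 Broad selectivity panel (over 70 receptors, ion channels and neuronal receptors, PDE1-6 included) run at a single 10 µM concentration.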

[2] = AUC in rat at 1 mg/kg, po; assay type: ADME, organism-based; parameters: dose 1 mg/kg, route oral; conditions: plasma
Summary of the method: (§2)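 Single 1 mg/kg dose given iv, sc or orally to Sprague-Dawley rats, dogs and monkeys; plasma concentrations followed over time (mean ± SEM, n = 3). Cmax, AUC, half-life, clearance and bioavailability calculated from the curves.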

[3] = molecular target: Phosphodiesterase 1 (Homo sapiens) (UniProt P54750+Q01064+Q14123); assay: Activity at PDE1 at 10 uM; assay type: protein assay; summary of the method: as §1
[4] = Effect on canine cardiac Purkinje fiber repolarization measured as prolongation of action potential duration at 1 ug/mL; assay type: functional, Canis lupus familiaris
Summary of the method: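 Canine Purkinje fibers impaled with 3 M KCl microelectrodes. Fibers accepted with resting potential below -80 mV and APD 300-500 ms. Paced at BCL 2 s, then 800 and 400 ms. Two ascending concentrations applied, each after 25 min equilibration. APD90 measured at all three rates.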

[5] = Bioavailability in monkey at 1 mg/kg, po; assay type: ADME, organism-based, Macaca mulatta; conditions: rhesus monkey, in vivo; summary of the method: as §2
D(2) dopamine receptor = D(2) dopamine receptor (Homo sapiens, UniProt P14416); assay: Binding affinity to human D2S receptor
D(2) dopamine receptor, sequence (P14416 whole entry): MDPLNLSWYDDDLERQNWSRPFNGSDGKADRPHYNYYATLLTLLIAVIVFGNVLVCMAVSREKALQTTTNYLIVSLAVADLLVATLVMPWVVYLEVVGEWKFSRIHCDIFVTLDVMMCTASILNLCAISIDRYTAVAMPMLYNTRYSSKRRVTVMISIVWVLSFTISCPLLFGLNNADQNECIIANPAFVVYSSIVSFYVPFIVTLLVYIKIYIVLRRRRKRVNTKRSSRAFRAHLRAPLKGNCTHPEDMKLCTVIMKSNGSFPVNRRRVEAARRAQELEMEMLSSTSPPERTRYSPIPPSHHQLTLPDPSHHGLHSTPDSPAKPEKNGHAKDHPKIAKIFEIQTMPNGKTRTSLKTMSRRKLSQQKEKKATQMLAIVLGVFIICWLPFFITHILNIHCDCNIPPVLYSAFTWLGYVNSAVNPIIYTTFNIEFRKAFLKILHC

D(4) dopamine receptor = molecular target: T1, D(4) dopamine receptor (Homo sapiens, UniProt P21917); assay: Displacement of [3H]A369508 from human D4 receptor expressed in HEK293 cell membrane; assay type: cell membranes
T1 sequence (P21917 whole entry): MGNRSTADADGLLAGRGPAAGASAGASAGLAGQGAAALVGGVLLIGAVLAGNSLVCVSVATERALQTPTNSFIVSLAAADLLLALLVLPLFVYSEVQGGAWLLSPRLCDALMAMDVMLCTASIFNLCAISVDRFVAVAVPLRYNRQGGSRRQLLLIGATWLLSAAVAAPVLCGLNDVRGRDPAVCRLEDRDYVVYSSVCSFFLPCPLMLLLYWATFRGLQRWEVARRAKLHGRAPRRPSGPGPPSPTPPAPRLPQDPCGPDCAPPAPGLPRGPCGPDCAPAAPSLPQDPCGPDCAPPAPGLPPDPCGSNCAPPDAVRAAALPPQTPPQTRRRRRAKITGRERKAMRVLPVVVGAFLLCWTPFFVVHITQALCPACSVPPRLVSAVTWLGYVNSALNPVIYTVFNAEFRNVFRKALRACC

[6] = AUC in dog at 1 mg/kg, po; assay type: ADME, organism-based, Canis lupus familiaris; parameters: dose 1 mg/kg, route oral; conditions: plasma; summary of the method: as §2
[7] = tested on: D(2) dopamine receptor (Mustela putorius furo); assay: Agonist activity at ferret D2 receptor in HEK293 cells coexpressing Galphaqo5 by FLIPR relative to dopamine upto 10 uM
Mustela putorius furo = species: Mustela putorius furo; assay: Induction of emesis in ferret; assay type: functional, organism-based
[8] = Cmax in rat at 1 mg/kg, po; assay type: ADME, organism-based; parameters: dose 1 mg/kg, route oral; conditions: in vivo; summary of the method: as §2
[9] = molecular target: D(2) dopamine receptor (Rattus norvegicus) (UniProt P61169); assay: Agonist activity at rat D2 receptor in HEK293 cells coexpressing G-alpha-qo5 by FLIPR relative to dopamine upto 10 uM; assay type: functional, cell-based
D(2) dopamine receptor (Rattus norvegicus), sequence (P61169 whole entry): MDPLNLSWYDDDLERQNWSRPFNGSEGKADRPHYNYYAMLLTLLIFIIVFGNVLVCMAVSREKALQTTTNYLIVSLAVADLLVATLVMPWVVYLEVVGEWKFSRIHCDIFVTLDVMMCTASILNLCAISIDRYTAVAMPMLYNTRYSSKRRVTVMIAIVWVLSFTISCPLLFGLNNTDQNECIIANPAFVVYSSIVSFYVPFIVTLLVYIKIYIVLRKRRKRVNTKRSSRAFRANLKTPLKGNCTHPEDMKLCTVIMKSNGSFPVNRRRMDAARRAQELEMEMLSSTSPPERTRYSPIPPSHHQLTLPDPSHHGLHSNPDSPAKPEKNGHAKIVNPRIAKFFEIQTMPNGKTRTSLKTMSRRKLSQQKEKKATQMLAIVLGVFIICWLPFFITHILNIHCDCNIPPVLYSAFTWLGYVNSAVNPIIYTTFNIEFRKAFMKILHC
Summary of the method: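 Ca2+ flux by FLIPR in HEK cells cotransfected with the D2 receptor (human, ferret or rat) plus chimeric G protein Gqo5.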

[10] = Half life in dog at 1 mg/kg, po; assay type: ADME, organism-based, Canis lupus familiaris; parameters: dose 1 mg/kg, route oral; conditions: in vivo; summary of the method: as §2
[11] = Cmax in dog at 1 mg/kg, po; assay type: ADME, organism-based, Canis lupus familiaris; parameters: dose 1 mg/kg, route oral; conditions: in vivo; summary of the method: as §2

hERG, sequence (Q12809 whole entry): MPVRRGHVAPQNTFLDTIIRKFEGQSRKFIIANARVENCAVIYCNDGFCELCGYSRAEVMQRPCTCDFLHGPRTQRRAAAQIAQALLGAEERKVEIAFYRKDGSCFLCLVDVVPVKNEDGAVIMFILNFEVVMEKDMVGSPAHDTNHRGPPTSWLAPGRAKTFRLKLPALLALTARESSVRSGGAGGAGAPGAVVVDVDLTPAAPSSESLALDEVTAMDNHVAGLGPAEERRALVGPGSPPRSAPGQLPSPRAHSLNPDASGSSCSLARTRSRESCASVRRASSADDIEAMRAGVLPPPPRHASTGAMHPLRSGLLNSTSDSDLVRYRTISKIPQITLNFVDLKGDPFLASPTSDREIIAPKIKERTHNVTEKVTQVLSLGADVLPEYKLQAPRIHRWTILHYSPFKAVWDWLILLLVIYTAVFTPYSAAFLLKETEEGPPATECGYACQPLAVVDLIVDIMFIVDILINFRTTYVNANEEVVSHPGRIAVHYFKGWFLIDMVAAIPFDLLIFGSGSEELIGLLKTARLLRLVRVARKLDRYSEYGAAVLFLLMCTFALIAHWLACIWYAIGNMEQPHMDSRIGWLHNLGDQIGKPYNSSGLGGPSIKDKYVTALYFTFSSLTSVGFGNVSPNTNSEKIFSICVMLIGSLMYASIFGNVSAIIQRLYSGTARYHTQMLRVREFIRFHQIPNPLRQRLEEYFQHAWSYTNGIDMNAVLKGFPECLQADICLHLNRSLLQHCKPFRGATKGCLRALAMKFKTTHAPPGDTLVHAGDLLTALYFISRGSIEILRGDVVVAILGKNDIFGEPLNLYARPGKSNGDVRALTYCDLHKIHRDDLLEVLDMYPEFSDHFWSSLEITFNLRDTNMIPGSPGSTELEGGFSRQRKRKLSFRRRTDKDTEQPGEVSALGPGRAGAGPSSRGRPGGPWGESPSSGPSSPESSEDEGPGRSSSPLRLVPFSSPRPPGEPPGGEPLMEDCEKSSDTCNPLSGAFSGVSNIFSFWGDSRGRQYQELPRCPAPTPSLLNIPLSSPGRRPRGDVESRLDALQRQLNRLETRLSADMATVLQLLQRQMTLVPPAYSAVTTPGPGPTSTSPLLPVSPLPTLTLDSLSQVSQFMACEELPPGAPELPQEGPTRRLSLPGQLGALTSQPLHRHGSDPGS

For `Cc1cccc(C(=O)NCN2CCC(c3cccc[n+]3[O-])CC2)c1`, the inhibition at 3 ug/mL (hERG) was 14.5%, the Activity [1] was “inactive” and the AUC [2] was 922 ng·h/mL. The Activity [3] was “inactive”, the Activity [4] was 0.6% and the bioavailability [5] was 91%. For the same compound, the Ki (D(2) dopamine receptor) was over 10000 nM, the Ki (D(4) dopamine receptor) was 1440 nM and the AUC [6] was 4280 ng·h/mL. For the same compound, the Activity [7] was “inactive”, the Activity (Mustela putorius furo) was “inactive” and the Cmax [8] was 417 ng/mL. The Activity [9] was “inactive”, the half-life [10] was 2.1 h and the Cmax [11] was 1420 ng/mL.

— ChEMBL document CHEMBL1137302 (J Med Chem, 2006)
